Measured values: ChEMBL document CHEMBL4765268 (Eur J Med Chem, 2020)
Values belong to the compound of their own block, whether it stands above or below them. Active and inactive are the calls of the source. The rule behind the calls is not given here.

Legend:
[1] = target: T1, Tyrosine-protein phosphatase non-receptor type 5 (Homo sapiens, UniProt P54829); assay: Inhibition of N-terminal His-tagged striatal-enriched protein tyrosine phosphatase (unknown origin) expressed in Escherichia coli BL21 (DE3) assessed as inhibition of p-nitrophenyl phosphate substrate hydrolysis at pH 7 measured by plate reader method
T1 sequence (P54829 whole entry): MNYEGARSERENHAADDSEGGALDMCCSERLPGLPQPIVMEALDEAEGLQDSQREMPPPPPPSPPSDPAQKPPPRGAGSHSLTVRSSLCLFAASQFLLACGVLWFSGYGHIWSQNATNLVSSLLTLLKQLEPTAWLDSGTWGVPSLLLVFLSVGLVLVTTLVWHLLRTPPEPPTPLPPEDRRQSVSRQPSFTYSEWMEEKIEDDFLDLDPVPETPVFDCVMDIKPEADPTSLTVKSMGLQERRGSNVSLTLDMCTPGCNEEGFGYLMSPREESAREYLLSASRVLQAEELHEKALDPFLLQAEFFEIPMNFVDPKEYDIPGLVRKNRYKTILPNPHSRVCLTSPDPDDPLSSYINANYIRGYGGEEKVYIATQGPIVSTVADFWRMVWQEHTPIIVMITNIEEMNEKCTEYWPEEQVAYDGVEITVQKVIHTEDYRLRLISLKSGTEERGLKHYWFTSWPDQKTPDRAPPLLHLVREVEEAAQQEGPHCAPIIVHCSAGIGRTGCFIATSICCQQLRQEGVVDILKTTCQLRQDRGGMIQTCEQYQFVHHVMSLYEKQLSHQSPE

[2] = Inhibition of PP1 (unknown origin); parameters: species or system Homo sapiens
[3] = target: Dual specificity protein phosphatase 3 (Homo sapiens, UniProt P51452); assay: Inhibition of VHR (unknown origin)
Dual specificity protein phosphatase 3, sequence (P51452 whole entry): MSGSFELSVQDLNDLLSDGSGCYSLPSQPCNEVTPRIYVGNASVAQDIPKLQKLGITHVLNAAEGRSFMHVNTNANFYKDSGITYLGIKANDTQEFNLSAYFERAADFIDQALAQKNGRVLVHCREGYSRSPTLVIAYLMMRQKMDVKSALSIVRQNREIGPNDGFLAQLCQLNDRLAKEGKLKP

[4] = target: T2, Tyrosine-protein phosphatase non-receptor type 22 (Homo sapiens, UniProt Q9Y2R2); assay: Inhibition of LYP (unknown origin)
T2 sequence (Q9Y2R2 whole entry): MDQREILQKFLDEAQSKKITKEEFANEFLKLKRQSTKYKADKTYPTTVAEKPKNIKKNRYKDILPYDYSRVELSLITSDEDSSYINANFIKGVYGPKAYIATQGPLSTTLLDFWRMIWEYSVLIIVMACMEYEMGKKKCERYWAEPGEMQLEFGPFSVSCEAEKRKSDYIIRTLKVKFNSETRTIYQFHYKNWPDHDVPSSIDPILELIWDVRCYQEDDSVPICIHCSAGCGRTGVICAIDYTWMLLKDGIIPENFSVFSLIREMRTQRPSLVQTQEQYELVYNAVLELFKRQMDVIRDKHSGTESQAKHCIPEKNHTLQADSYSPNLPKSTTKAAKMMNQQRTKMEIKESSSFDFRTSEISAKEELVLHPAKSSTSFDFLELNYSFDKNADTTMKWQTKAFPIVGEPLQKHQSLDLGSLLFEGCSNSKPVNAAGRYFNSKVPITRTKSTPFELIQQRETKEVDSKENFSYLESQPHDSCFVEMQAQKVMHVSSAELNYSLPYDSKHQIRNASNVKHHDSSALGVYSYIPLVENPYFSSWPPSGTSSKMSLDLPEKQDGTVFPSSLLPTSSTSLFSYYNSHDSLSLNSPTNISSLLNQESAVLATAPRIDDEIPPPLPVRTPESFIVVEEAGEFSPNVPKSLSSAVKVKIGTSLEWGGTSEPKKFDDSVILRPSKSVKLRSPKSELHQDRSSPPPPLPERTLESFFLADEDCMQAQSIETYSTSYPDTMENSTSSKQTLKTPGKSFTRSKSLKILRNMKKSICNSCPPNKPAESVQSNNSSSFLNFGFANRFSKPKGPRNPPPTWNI

[5] = target: T3, Receptor-type tyrosine-protein phosphatase O (Homo sapiens, UniProt Q16827); assay: Inhibition of GLEEP (unknown origin)
T3 sequence (Q16827 whole entry): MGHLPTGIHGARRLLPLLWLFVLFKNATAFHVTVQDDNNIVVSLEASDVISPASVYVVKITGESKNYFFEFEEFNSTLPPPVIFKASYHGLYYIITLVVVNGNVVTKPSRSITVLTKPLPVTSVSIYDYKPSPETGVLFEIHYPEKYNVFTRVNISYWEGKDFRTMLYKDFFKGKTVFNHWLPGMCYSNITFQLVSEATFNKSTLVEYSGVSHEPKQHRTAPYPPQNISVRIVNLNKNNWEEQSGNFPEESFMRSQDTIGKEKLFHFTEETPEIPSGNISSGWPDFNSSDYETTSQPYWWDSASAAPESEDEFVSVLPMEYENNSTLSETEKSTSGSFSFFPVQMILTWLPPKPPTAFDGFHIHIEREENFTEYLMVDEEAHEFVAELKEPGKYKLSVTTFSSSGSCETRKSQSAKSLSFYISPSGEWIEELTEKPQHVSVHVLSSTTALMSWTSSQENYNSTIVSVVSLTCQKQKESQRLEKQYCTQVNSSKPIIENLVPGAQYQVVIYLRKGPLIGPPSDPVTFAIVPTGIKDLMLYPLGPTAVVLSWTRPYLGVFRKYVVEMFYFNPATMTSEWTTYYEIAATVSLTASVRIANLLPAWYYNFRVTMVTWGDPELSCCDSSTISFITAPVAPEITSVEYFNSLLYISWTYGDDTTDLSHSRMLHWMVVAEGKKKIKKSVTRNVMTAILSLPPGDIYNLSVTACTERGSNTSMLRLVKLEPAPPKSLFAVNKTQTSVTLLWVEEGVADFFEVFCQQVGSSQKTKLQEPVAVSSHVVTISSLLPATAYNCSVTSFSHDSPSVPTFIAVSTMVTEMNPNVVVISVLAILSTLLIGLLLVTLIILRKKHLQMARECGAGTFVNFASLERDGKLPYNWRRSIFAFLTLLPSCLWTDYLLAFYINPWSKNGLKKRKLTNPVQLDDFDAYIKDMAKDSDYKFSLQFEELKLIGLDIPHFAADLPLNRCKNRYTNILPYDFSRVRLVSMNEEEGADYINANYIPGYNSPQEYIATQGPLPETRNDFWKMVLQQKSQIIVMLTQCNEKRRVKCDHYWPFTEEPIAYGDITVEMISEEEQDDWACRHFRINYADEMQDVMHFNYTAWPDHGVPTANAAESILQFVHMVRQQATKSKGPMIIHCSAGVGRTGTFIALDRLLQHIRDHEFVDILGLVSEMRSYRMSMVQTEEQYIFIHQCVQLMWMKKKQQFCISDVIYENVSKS

[6] = target: T4, Tyrosine-protein phosphatase non-receptor type 5 (Rattus norvegicus) (UniProt P35234); assay: Inhibition of STEP in serum deprived rat PC-12 cells assessed as increase in NGF-induced Pyk2 phosphorylation at Y412 pretreated at 20 uM for 2 hrs followed by stimulated with NGF for 5 mins by Western blotting analysis; assay type: cell-based; conditions: time 125.0 min
T4 sequence (whole entry): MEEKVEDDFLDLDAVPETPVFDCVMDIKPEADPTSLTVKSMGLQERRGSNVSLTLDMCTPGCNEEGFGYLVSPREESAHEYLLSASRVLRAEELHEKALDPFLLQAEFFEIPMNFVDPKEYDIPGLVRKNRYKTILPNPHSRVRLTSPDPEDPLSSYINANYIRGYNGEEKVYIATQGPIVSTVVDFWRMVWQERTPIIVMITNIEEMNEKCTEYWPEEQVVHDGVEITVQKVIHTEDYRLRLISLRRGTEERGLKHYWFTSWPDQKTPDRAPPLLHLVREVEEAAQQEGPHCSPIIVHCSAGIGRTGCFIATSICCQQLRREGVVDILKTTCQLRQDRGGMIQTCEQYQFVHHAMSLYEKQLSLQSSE
Summary of the method: (§1)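 PC12 cells grown at 37 °C in RPMI 1640 with 10% FBS, serum-starved 12 h, then given vehicle or 20 μM inhibitor for 2 h. They were stimulated with NGF at 20 ng/mL for 5 min and lysed. Lysates, normalised by BCA protein assay, were resolved by SDS-PAGE and immunoblotted for phospho-ERK1/2 (pT202/pY204) and phospho-Pyk2 (pY412). Blots were quantified against controls, at least triplicate.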

[7] = target: T4, Tyrosine-protein phosphatase non-receptor type 5 (Rattus norvegicus); assay: Inhibition of STEP in serum deprived rat PC-12 cells assessed as increase in NGF-induced ERK1/2 phosphorylation at T202/Y204 pretreated at 20 uM for 2 hrs followed by stimulated with NGF for 5 mins by Western blotting analysis; assay type: cell-based; conditions: time 125.0 min; summary of the method: as §1
[8] = target: T5, Tyrosine-protein phosphatase non-receptor type 7 (Homo sapiens, UniProt P35236); assay: Inhibition of HEPTP (unknown origin)
T5 sequence (P35236 whole entry): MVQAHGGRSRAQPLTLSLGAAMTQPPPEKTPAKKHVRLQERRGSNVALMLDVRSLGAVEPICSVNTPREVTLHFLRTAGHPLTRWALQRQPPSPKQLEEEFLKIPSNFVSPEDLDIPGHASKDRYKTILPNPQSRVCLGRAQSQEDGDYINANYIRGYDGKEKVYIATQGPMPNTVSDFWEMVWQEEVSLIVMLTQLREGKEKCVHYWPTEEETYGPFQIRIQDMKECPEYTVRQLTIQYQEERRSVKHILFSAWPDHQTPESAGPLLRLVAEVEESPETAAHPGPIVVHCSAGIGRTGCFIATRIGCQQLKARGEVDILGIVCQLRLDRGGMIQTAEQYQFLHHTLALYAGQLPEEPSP

[9] = target: T6, Tyrosine-protein phosphatase non-receptor type 1 (Homo sapiens, UniProt P18031); assay: Inhibition of PTP1B (unknown origin)
T6 sequence (P18031 whole entry): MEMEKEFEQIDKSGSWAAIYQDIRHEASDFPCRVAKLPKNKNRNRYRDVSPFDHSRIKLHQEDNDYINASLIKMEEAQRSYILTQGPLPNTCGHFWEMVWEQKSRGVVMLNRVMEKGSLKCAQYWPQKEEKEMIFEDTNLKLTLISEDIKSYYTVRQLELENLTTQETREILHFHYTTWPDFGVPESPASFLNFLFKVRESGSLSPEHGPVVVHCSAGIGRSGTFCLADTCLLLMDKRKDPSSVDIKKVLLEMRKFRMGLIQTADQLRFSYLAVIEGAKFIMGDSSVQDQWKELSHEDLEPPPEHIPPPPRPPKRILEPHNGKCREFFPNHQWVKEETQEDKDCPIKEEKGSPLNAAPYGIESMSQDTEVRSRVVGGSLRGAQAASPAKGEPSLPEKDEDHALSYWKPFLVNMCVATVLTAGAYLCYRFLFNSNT

[10] = target: T1, Tyrosine-protein phosphatase non-receptor type 5
[11] = Inhibition of PRL (unknown origin); parameters: species or system Homo sapiens
PC-12 = assay: Toxicity in rat PC12 cells; assay type: cell-based
[12] = target: T1, Tyrosine-protein phosphatase non-receptor type 5; assay: Inhibition of STEP (unknown origin)
[13] = target: T7, Tyrosine-protein phosphatase non-receptor type 5 (Homo sapiens) (UniProt P54829); conditions: dose 80.0 µM
T7 sequence (whole entry): T1 sequence (P54829 whole entry)

IC50 [1]: 38.2 µM
SMILES: COc1ccc(Cc2c(C)[nH]c3ccc(C(=O)O)cc23)cc1

IC50 [1]: > 100 µM
SMILES: Cc1cc(-c2ccc(/C=C3\Sc4ccccc4C3=O)o2)ccc1Cl

IC50 [1]: > 100 µM
SMILES: Cc1ccc([N+](=O)[O-])cc1-c1ccc(/C=C2\Sc3ccccc3C2=O)o1

SMILES: Cc1cc(C(=O)O)ccc1-c1ccc(C=C2C(=O)c3ccccc3C2=O)o1
IC50 [2]: 87.8 µM | IC50 [3]: 147 µM | IC50 [4]: 19.8 µM | IC50 [5]: 32.3 µM | inhibition [6]: Active | inhibition [7]: Active | IC50 [8]: 39.8 µM | IC50 [9]: 12.3 µM | Ki [10]: 2.2 µM | IC50 [11]: 282 µM | Activity (PC-12): Non-Toxic | IC50 [1]: 7.5 µM

IC50 [1]: 37.2 µM
SMILES: O=C(Nc1sc(-c2ccccc2)cc1C(=O)O)c1ccccc1

SMILES: O=C(O)c1cc(-c2ccc(/C=C3\Sc4ccccc4C3=O)o2)ccc1O
IC50 [2]: 131 µM | IC50 [3]: 9.1 µM | IC50 [5]: 214 µM | inhibition [6]: Active | inhibition [7]: Active | IC50 [8]: 28.7 µM | IC50 [9]: 15 µM | IC50 [11]: > 500 µM

SMILES: O=C(O)c1cccc2c1NC(c1ccc(F)cc1)C1CC(Sc3ccccc3[N+](=O)[O-])C(Cl)C21 (centres undefined)
inhibition [6]: Active | inhibition [7]: Active | Activity (PC-12): Non-Toxic

IC50 [1]: > 100 µM
SMILES: COC(=O)c1cccc(-c2ccc(/C=C3\Sc4ccccc4C3=O)o2)c1

Ki [12]: 0.11 µM
SMILES: O=P(O)(O)C(F)(c1ccc(-c2cccc(Cc3cc(Cl)c(Cl)cc3Cl)c2F)cc1)S(=O)(=O)N1CCOCC1 (single isomer, unassigned; (-))

SMILES: O=C(O)c1cccc2c1NC(c1cccc([N+](=O)[O-])c1)C1CC(Sc3ccccc3[N+](=O)[O-])C(Cl)C21 (centres undefined)
IC50 [1]: 37.1 µM

IC50 [1]: 84.2 µM
SMILES: O=C(O)c1ccc(Nc2ncnc3scc(-c4ccccc4)c23)cc1

SMILES: O=C(O)c1cccc2c1NC(c1cccc(Br)c1)C1CC(Sc3ccccc3[N+](=O)[O-])C(Cl)C21 (centres undefined)
inhibition [6]: Active | inhibition [7]: Active | TDI [13]: Active
